Screening data (PubChem BioAssay)
An excerpt weighted towards active compounds, which were near 0.7% of everything screened.
FN deposition inh – inhibitors of fibronectin matrix deposition, primary screen, AH1F cells, Alexa488-fibronectin fluorescence, plate reader | AH1F fibroblasts, overnight | inhibition, % at 12.6 µM | 350,000 tested, 0.086% active | AID 743247, 2014;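 active means mean inhibition across replicates of 30% or more, regardless of how many single replicates reach that level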;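 further: positive control wells lacked labelled fibronectin entirely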
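Material: AH1F fibroblasts assembling fluorescent fibronectin matrix; amount: 10000 AH1F cells/well; medium: DMEM, 2% serum; reagent: Alexa488-fibronectin, 24 nM final in well; dosing: single compound dose, delivered by pin transfer; incubation: 1 h adhesion, overnight exposure; detection: fluorescence after three HBSS washes, excitation 485 nm, emission 525 nm; measure: fibronectin deposition inhibition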
RAD52 anneal inh – RAD52 DNA annealing inhibitors, primary screen, biochemical, FRET, single point, set 2. recombinant RAD52 DNA annealing, FRET fluorescence. inhibition, % at 18.7 µM. 360,000 tested, 0.46% active. AID 651710, 2012;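 active means every replicate showing at least 50% inhibition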
Target sequence (P43351 whole entry, looked up): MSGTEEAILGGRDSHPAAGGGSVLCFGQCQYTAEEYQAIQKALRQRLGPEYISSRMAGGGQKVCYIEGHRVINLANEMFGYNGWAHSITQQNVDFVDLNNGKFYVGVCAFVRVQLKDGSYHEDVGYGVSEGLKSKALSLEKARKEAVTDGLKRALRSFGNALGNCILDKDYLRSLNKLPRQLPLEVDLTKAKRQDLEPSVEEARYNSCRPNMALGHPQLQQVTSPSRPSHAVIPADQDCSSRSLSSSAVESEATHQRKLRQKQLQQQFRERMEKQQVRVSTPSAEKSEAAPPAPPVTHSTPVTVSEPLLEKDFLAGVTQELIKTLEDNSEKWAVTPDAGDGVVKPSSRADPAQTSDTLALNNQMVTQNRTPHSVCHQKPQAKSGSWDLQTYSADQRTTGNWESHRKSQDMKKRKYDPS
CaV13 FRET inh – Primary screen for inhibitors of IQ motif and Ca2+-dependent inactivation inhibitor domain binding in CACNA1D, Förster resonance energy transfer in living cells, …. HEK cells, CFP/YFP FRET ICDI-IQ, plate reader, 10 min; percent FRET-ratio fall versus neutral wells. inhibition, % at 12.3 µM. 340,000 tested, 0.098% active. AID 743397;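 active means mean replicate inhibition of at least 30% and at least 1% of replicates passing that level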;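 further: 0% = median of the neutral control wells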
RAD54 inh – inhibitors of human RAD54 branch migration, primary screen, biochemical, fluorescence, single point. DNA repair and recombination protein RAD54-like (Homo sapiens), Q92698. RAD54 Holliday junction branch migration, FAM/BHQ fluorescence. inhibition, % at 10.4 µM. 360,000 tested, 0.14% active. AID 602329, 2012;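 active means mean normalized replicate activity at least 40 and at least half of replicates scoring 40 or more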;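 further: 0% = median of neutral control wells and 100% = median of positive control wells; inhibitors cause a drop in the FAM fluorescence signal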
N-glyco inh – increase of ERlucT glycosylation luciferase signal, primary screen, N-linked glycosylation inhibitor project, D54 ERlucT cells, luminescence, set 2; D54 ERlucT glycosylation luciferase reporter, 24 h; percent of 100 nM tunicamycin response; reporter increase, % at 12.5 µM; 360,000 tested, 0.23% active; AID 588692, 2011;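 active means mean luciferase reporter signal, scaled so untreated is 0 and the glycosylation-blocking control 100, at or above a set limit in every replicate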;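 further: luciferase carries N-glycosylation sites so blocking glycosylation raises the light; 0% = median of neutral control wells and 100% = median of 100 nM tunicamycin wells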
DNA binder FP – DNA-binding compounds via dye displacement, dose response, artefact control for RAD52 inhibitor project, biochemical, fluorescence polarization, cherry-pick; AC50, µM; Salmon sperm DNA/acridine orange FP displacement; shares compounds with RAD52 anneal inh; 1,000 tested, 8% active;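 active means fitted half-maximal concentration for signal loss at or below twice the highest dose tested, in every separate run, actives reach about 64 µM in these data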
* = called active by the depositor.

Screening NCc1ccc(OCCCN2CCC(C(O)(C3=CCCC3)c3ccccc3)CC2)cc1 (stereo not drawn) returned FN deposition inh -11, RAD52 anneal inh 67*, CaV13 FRET inh -11 and DNA binder FP inactive.
Screening C[C@@H]1CN([C@@H](C)CO)C(=O)Cc2cc(NC(=O)Nc3ccc4c(c3)OCO4)ccc2O[C@H]1CN(C)Cc1ccc(Cl)c(Cl)c1 returned RAD52 anneal inh 6 and RAD54 inh -7.
`C[C@@H]1CCCCO[C@H](CN(C)C(=O)NC2CCCCC2)[C@@H](C)CN([C@H](C)CO)C(=O)c2cc(NC(=O)Nc3ccc4c(c3)OCO4)ccc2O1` gave FN deposition inh 4, RAD52 anneal inh 3 and RAD54 inh -1.
For Cc1cccc(/C=C/C(=O)c2ccc(NC3=NCCCS3)cc2)c1 the results were FN deposition inh 8, RAD52 anneal inh 54*, CaV13 FRET inh -2, N-glyco inh 4 and DNA binder FP inactive.
For CN1CCN(c2cc3c(c4c2[nH]c2ccccc24)C(=O)CC(C)(C)C3)CC1 the results were FN deposition inh 7, RAD52 anneal inh 67*, CaV13 FRET inh -6, RAD54 inh 22, N-glyco inh 2 and DNA binder FP inactive.
For CCN(CC)CCNC(=O)C(=O)NCC1OCCN1S(=O)(=O)c1cccs1 (stereo not drawn) the results were RAD52 anneal inh 54*, RAD54 inh -7, N-glyco inh -1 and DNA binder FP inactive.
`NCC[C@H]1CC[C@@H](NS(=O)(=O)c2ccc(Cl)cc2)[C@H](CO)O1` gave FN deposition inh -13, RAD52 anneal inh 10 and RAD54 inh 2.
For COc1cccc(NC(=O)Nc2ccc3c(c2)C(=O)N(C)[C@@H]2CC[C@@H](CC(=O)NCCc4ccccc4)O[C@@H]2CO3)c1 the results were FN deposition inh -1, RAD52 anneal inh 9 and RAD54 inh 1.
`COCCCNc1nc(N)c([N+](=O)[O-])c(Nc2cc(OC)ccc2OC)n1` gave FN deposition inh -75, RAD52 anneal inh -10, CaV13 FRET inh -4, RAD54 inh 3 and N-glyco inh 4.
`C[C@@H]1CN([C@@H](C)CO)C(=O)c2cccc(NC(=O)c3cnccn3)c2O[C@H]1CN(C)C(=O)Nc1ccc(F)cc1` gave RAD52 anneal inh -2 and RAD54 inh 0.
Screening CO[C@H]1CC[C@H]2CCOc3c(C#N)cccc3C(=O)N(C)CCCC(=O)N(C)C[C@H]1O2 returned FN deposition inh -3, RAD52 anneal inh 3 and RAD54 inh -12.
Screening COc1cc2c(cc1OC)C(c1cccs1)N(C(=O)c1ccncc1)CC2 (stereo not drawn) returned FN deposition inh -4, RAD52 anneal inh -10, CaV13 FRET inh -15 and N-glyco inh inconclusive.
Screening CC(C)COC(=O)N(C)C[C@@H]1OCc2ccccc2-c2c(n(C)c3ccccc23)C(=O)N([C@@H](C)CO)C[C@@H]1C returned FN deposition inh -9, RAD52 anneal inh 17 and RAD54 inh 5.
For CN(C)CCCN(C(=O)c1ccco1)c1nc2cc3c(cc2s1)OCO3 the results were FN deposition inh -1, RAD52 anneal inh 54*, CaV13 FRET inh -10, RAD54 inh 41, N-glyco inh 6 and DNA binder FP inactive.
Screening O=C(N/N=C\c1ccc(CNS(=O)(=O)c2ccccc2)o1)C(=O)Nc1ccc(F)cc1 returned FN deposition inh 6, RAD52 anneal inh -3, CaV13 FRET inh -15, RAD54 inh -3 and N-glyco inh 1.
Screening Cc1ccc(S(=O)(=O)Nc2ccc3c(c2)C(=O)N([C@H](C)CO)C[C@H](C)[C@H](CN(C)C(=O)c2ccccc2)OCCCC[C@H](C)O3)cc1 returned FN deposition inh 3, RAD52 anneal inh 25 and RAD54 inh 0.
CC(C)C#Cc1cnc2c(c1)C(=O)N([C@H](C)CO)C[C@H](C)[C@H](CN(C)C(=O)Nc1cccc(F)c1)O2 was read as FN deposition inh -1, RAD52 anneal inh 21 and RAD54 inh 2.
Screening C[C@H](CO)N1C[C@H](C)[C@@H](CN(C)C(=O)Nc2ccc(C(F)(F)F)cc2)Oc2ncc(C#C[C@@H](C)O)cc2C1=O returned FN deposition inh 11, RAD52 anneal inh -13 and RAD54 inh 5.
`CCCCCCCCCC[n+]1cccc2c3ccccc3ccc21` gave FN deposition inh -7, RAD52 anneal inh 72*, CaV13 FRET inh -19, N-glyco inh 19 and DNA binder FP inactive.
Screening Cc1ccc2nc(N(CCCN(C)C)C(=O)c3cc(-c4cccs4)nc4ccccc34)sc2c1 returned FN deposition inh 3, RAD52 anneal inh 54*, CaV13 FRET inh -3, RAD54 inh -17, N-glyco inh -5 and DNA binder FP inactive.
For CCN(CC)CCN(C(=O)c1ccc(N2C(=O)CCC2=O)cc1)c1nc2cc3c(cc2s1)OCCO3 the results were FN deposition inh 5, RAD52 anneal inh 80*, CaV13 FRET inh -2, N-glyco inh 4 and DNA binder FP inactive.
Screening c1ccc(C2=Nn3c(nnc3-c3cc(-c4ccccc4)n[nH]3)SC2)cc1 returned CaV13 FRET inh -4, RAD54 inh 4 and N-glyco inh 22.
CC(=O)c1cccc(Nc2cc(C)nc3c(C)cccc23)c1 was read as FN deposition inh 1, RAD52 anneal inh 50*, CaV13 FRET inh -12, N-glyco inh 18 and DNA binder FP inactive.
CN(C)CCNc1ccc(CO)c2oc3ccc(O)cc3c(=O)c12 was read as FN deposition inh 4, RAD52 anneal inh 81*, CaV13 FRET inh -7, N-glyco inh -5 and DNA binder FP 55µM*.
`CCCN1CCN(CCCNC(=O)C2CCN(c3nnc(-n4c(C)ccc4C)s3)CC2)CC1` gave FN deposition inh 0, RAD52 anneal inh 58*, CaV13 FRET inh -2, RAD54 inh -14, N-glyco inh 5 and DNA binder FP inactive.
Screening CCCCN(CC)CCNC(=O)CCC(=O)Nc1ccc2nc(N3CCN(C)CC3)cc(C)c2c1 returned FN deposition inh -2, RAD52 anneal inh 81*, CaV13 FRET inh -9, RAD54 inh 44, N-glyco inh 2 and DNA binder FP inactive.
`CO[C@@H]1CN(C)C(=O)c2ccc(NS(=O)(=O)c3ccc(C)cc3)cc2OC[C@H](C)N(C(=O)NC(C)C)C[C@@H]1C` gave FN deposition inh -3.
NC(N)=N/N=C(\N=Nc1ccccc1)c1ccc(Cl)cc1 was read as FN deposition inh 10, RAD52 anneal inh 74*, CaV13 FRET inh -7, N-glyco inh 2 and DNA binder FP inactive.
